High-throughput results (PubChem)
Compounds with a hit are over-represented: about 1.8% of the library has one in this group of screens.
NPY-Y1 antag: NPY-Y1 (human) receptor antagonism; HEK293-CNG Y1 cells, membrane potential fluorescence; NPY at EC95, then isoproterenol; inhibition, % at 3.6 µM; 1% of 200,000 active; P25929;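 active = inhibition above the campaign mean inhibition of all tested compounds plus 3 SD, cut at about 20% in these data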;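 also: 0% = DMSO wells given NPY plus isoproterenol and 100% = isoproterenol alone without NPY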
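Material: HEK293 cells with Y1 receptor plus CNG channel; times: compound incubation 1 h at room temperature, readout 45 min post-stimulation; signal: fluorescence, membrane potential probe; read-out basis: fluorescence ratio normalized to % inhibition between controls; benchmarks: full-block control isoproterenol-only wells, zero-block control NPY plus isoproterenol wells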
NPY-Y2 PAM-ag: human NPY-Y2 potentiation or agonism, primary screen; cells expressing NPY-Y2, potentiator/agonist read-out; activation, % at 3.6 µM; AID 1359; 0.45% of 220,000 active; P49146; in the data active = activation above about 27%;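 also: cells stimulated with NPY near EC25 plus isoproterenol at EC100; 0% = vehicle plus submaximal agonist and 100% = vehicle plus saturating agonist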
Target sequence (P49146 whole entry, looked up): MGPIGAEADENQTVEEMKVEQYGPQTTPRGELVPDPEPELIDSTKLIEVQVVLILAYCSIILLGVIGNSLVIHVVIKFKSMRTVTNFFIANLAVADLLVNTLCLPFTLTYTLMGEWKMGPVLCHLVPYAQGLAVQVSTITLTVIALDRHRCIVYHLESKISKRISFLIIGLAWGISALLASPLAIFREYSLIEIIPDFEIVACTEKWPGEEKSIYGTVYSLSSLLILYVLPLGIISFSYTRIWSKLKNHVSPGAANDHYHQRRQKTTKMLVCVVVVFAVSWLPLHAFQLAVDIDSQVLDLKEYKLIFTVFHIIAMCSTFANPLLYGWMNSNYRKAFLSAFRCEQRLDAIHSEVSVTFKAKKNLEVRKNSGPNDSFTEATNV
NPY1 pot ag: human NPY-Y1 potentiation or agonism, primary screen; 0.37% of 220,000 active; NPY-Y1 expressing cells, potentiator/agonist activation; P25929; activation, % at 3.6 µM; in the data active = activation above about 33%, passing the limit was not always enough;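 also: cells stimulated with NPY at EC10 then isoproterenol at EC100; 0% = low agonist plus stimulus and 100% = saturating agonist plus stimulus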
NPY Y2 blocker: antagonists of human neuropeptide Y receptor Y2; AID 793; 0.99% of 140,000 active; NPY-Y2 expressing cells, antagonist mode; inhibition, % at 2.7 µM; in the data active = inhibition above about 17%;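 also: 0% = vehicle with agonist challenge and 100% = reference antagonist with challenge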
NPY1 antag ctr: human NPY-Y1 antagonism in NPY-Y2 counter-screen; shares compounds with NPY Y2 blocker; cell-based NPY-Y1 antagonism counterscreen; inhibition, % at 3.6 µM; 19% of 710 active; AID 1256; in the data active = inhibition above about 20%;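 also: cells challenged with NPY then isoproterenol with cAMP sensed through a CNG channel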
NPY-Y2 ant conf: human NPY-Y2 antagonism, confirmation | shares compounds with NPY Y2 blocker | HEK293 NPY-Y2 CNG channel, membrane potential fluorescence | inhibition, % at 2.8 µM | 32% of 710 active | AID 1257;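 active = mean inhibition of triplicate wells above the hit cutoff set in the primary screen, cut at about 17% in these data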;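 also: 0% = DMSO with NPY challenge and 100% = BIIE0246 high control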
Active calls of the source: *; . = not tested or not shown.

SMILES | NPY-Y1 antag | NPY-Y2 PAM-ag | NPY1 pot ag | NPY Y2 blocker | NPY1 antag ctr | NPY-Y2 ant conf
CC(C)CSc1nc2c(=O)[nH][nH]c(=O)c2n1Cc1ccccc1 | 0 | 3 | -2 | 2 | . | .
O=C(/C=C/c1ccc2c(c1)OCO2)NCCSCc1ccc(Cl)cc1Cl | 14 | -19 | -7 | 19* | 15 | 16
CC(C)[C@H](NC(=O)c1ccc(F)cc1)C(=O)NC1=NCCS1 | 1 | 5 | 2 | . | . | .
CC(C)N=C(NS(=O)(=O)c1ccccc1)C(Cl)(Cl)Cl | -3 | 11 | -15 | 1 | . | .
Cc1cc(N/C(=N/S(=O)(=O)c2cc(F)ccc2F)c2ccccc2)n(-c2ccccc2)n1 | 1 | -3 | 6 | . | . | .
COc1ccc(CC(=O)NC(C)c2nnc(SCC(=O)Nc3ccccc3)n2C)cc1 (stereo not given) | -4 | -6 | 3 | . | . | .
CCN(Cc1ccccc1)C(c1ccncc1)c1nnnn1C(C)(C)C (stereo not given) | 5 | 15 | 3 | 5 | . | .
Cc1ccc(OCC(O)Cn2c(=N)n(CCN3CCOCC3)c3ccccc32)cc1 (stereo not given) | 17 | -1 | 3 | 5 | . | .
COCCCNCCCCOc1ccc(C)cc1[N+](=O)[O-] | 4 | -5 | -17 | 2 | . | .
O=C(Nc1cc(Cl)ccn1)C1(c2ccccc2)CC1(Cl)Cl (stereo not given) | . | 0 | -13 | . | . | .
Cc1ccc(/C=C/C(=O)N(Cc2cccs2)C2CCS(=O)(=O)C2)cc1 (stereo not given) | . | -1 | 19 | . | . | .
CCOCCCn1c(=N)c(C(=O)NCc2ccc3c(c2)OCO3)cc2c(=O)n3ccccc3nc21 | 19 | 6 | -12 | 23* | 18 | 8
O=C(/C=C/c1ccc2c(c1)OCO2)NCCSCc1cccc(Cl)c1 | 12 | -35 | -37 | 18* | 7 | 5
N#Cc1c2n(c(=S)n(-c3ccc(F)cc3)c1=O)CCCCC2 | -3 | 5 | 6 | . | . | .
Cc1cc(NC(=O)C2CCCCC2)n(-c2nc3ccccc3[nH]2)n1 | 9 | -14 | -23 | 17* | 22* | 13
Cc1[nH][nH]c(=O)c1C(c1ccccc1[N+](=O)[O-])C(C#N)C#N (stereo not given) | 4 | 12 | 0 | . | . | .
CCCCCCCCCS(=O)(=O)N/N=C/c1cccc([N+](=O)[O-])c1 | 8 | -13 | -24 | 24* | 17 | 21*
CCCC(=O)Nc1nnc(SCC(=O)N2CCN(c3ccccc3)CC2)s1 | . | 7 | -4 | . | . | .
CSc1cccc(NC(=S)N(Cc2ccccc2)Cc2cccnc2)c1 | 2 | 6 | 1 | . | . | .
CCOC(=O)c1c(NC(=S)N2CCN(C)CC2)sc2c1CCN(C(=O)OCC)C2 | . | -21 | -43 | . | . | .
COc1ccc(/C=C\C(=O)c2c(O)ccc3c(C)cc(=O)oc23)cc1 | 15 | -26 | -32 | 10 | . | .
COc1ccc(CCNC(=O)c2sc3ccccc3c2Cl)cc1OC | 11 | -16 | -10 | 26* | 11 | 11
CCOC(=O)CC(NC(=O)C1c2ccccc2Oc2ccccc21)c1ccccc1Cl (stereo not given) | 3 | 8 | -21 | 18* | 12 | 7
CC(C)(C)N(NC(=O)Nc1ccc(F)cc1)C(=O)c1ccccc1 | 2 | 14 | -12 | 3 | . | .
COc1ccc(C2=C(CC(=O)O)C(=O)CC2)cc1 | 9 | 0 | 14 | 2 | . | .
SMILES | NPY-Y1 antag | NPY-Y2 PAM-ag | NPY1 pot ag | NPY Y2 blocker | NPY1 antag ctr | NPY-Y2 ant conf
Oc1ccccc1CNc1ccc(Br)cn1 | 6 | 12 | 8 | 151* | 26* | 52*
O=C(C(Sc1ccccc1)c1ccccc1)N1CCN(c2ccccc2)CC1 (stereo not given) | 12 | 0 | -3 | 19* | 16 | 9
COc1ccc(N(CC(=O)N/N=C/c2ccc(OC3CSC3)cc2)S(=O)(=O)c2ccccc2)cc1 | 0 | 8 | 17 | 21* | 22* | 54*
CC1=CC(C)(C)N(S(=O)(=O)c2ccc(C)cc2)c2ccc(C)cc21 | 8 | -2 | 7 | 21* | 24* | 20*
CCOc1ccc(CNCCNC(=O)c2nonc2N)cc1 | 2 | -2 | -8 | . | . | .
CC/C(=C\C1CCCCC1)C(NP(=O)(c1ccccc1)c1ccccc1)c1ccccc1 (stereo not given) | 18 | 0 | -20 | 23* | 38* | 34*
N#C/C(=C\c1cn(Cc2ccc(F)cc2)c2ccccc12)C(=O)NCc1ccco1 | 0 | 3 | -14 | 18* | 1 | 5
O=C(NC1CCCCCC1)c1ccc(S(=O)(=O)NCc2ccco2)cc1 | 17 | -11 | -14 | 21* | 12 | 6
OCCC1CN(Cc2ccon2)CCN1Cc1ccccc1 (stereo not given) | 1 | 2 | 8 | . | . | .
COc1ccc(C(=O)Nc2cccc3cccnc23)cc1OC | 8 | -1 | -29 | 3 | . | .
Cc1nc2c(O)cccc2cc1CO | . | 1 | 10 | . | . | .
O=c1c2ccccc2cnn1Cc1n[nH]c(=S)n1-c1ccc(Cl)cc1 | -7 | 5 | 9 | 28* | -1 | 0
COC(=O)C(=C/C=C/N1CCOCC1)C(=O)OC | . | 9 | 4 | . | . | .
Cc1cccc(-c2nnc3sc(-c4ccccc4C)nn23)c1 | 7 | -9 | -40 | 19* | 7 | 13
S=C(Nc1ccc(Oc2ccccc2)cc1)N(CCCN1CCOCC1)Cc1ccccn1 | 9 | -16 | -35 | . | . | .
CCC(c1nnnn1C1CCCCC1)N1CCN(C2CCCC2)CC1 (stereo not given) | 9 | 2 | -22 | 27* | 11 | 12
CCC(=O)Nc1nc(-c2ccc3c(c2)CC(C)N3S(C)(=O)=O)cs1 (stereo not given) | -3 | -13 | 7 | . | . | .
O=C(O)c1nn(CC(=O)N(C2CCCCC2)C2CCCCC2)c(=O)c2ccccc12 | 1 | 7 | -1 | . | . | .
Cc1ccc(-c2csc(N(CCCN3CCOCC3)C(=O)c3ccco3)n2)cc1 | 14 | -13 | -35 | 18* | 14 | 11
Cc1ccc(C(=O)Nc2cc([N+](=O)[O-])ccc2C)cc1 | 4 | 0 | 1 | . | . | .
COc1ccc(-c2noc(CSc3nc(-c4ccccc4)cc(=O)[nH]3)n2)cc1 | 6 | -4 | 6 | 25* | 3 | 1
CCCCNC(=O)c1onc(CSc2ccccc2F)c1C(=O)O | 16 | -21 | -35 | 37* | 20 | 18*
COc1ccccc1NC(=O)CCCc1nc(-c2ccc(OC)c(OC)c2)no1 | 3 | -16 | -15 | . | . | .
Cc1ccc(OCC(=O)Nc2ccc(CN3CCCCC3)cc2)c(C)c1 | 8 | -26 | -27 | . | . | .
Cc1ccc(CNc2nc(C)nc3sc4c(c23)CCC4)cc1 | 14 | -32 | -34 | 20* | 27* | 20*
CCOc1cccc(Nc2cc3n(c(=O)n2)CCc2cc(OC)c(OC)cc2-3)c1 | 14 | -23 | -37 | 18* | 38* | 65*
O=C(Nc1ccc(S(=O)(=O)NC2CCCC2)cc1)c1cnccn1 | 2 | -10 | -4 | 23* | 1 | 9
OCC1(Cc2ccc(Cl)cc2)CCN(Cc2ccc(Oc3ncccn3)cc2)CC1 | 0 | -4 | -6 | . | . | .
O=C(COC(=O)/C=C/c1ccc(Cl)cc1)Nc1ccc2c(c1)OCCO2 | 6 | 7 | 3 | 17* | 14 | 12
